Data set [1] is described as follows: Aggregation property of the compound in NMR buffer assessed as aggregate size at 500 uM by dynamic light scattering analysis. The format is physicochemical. The essentials:
(§1)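 Dynamic light scattering in NMR buffer, samples filtered through 0.22 μm and centrifuged 5 min at 13 500 rpm before measurement. Autocorrelation accumulated 150 s at a 173° scattering angle, in replicates of 3–5, with water viscosity used in analysis; intensity or volume size distributions reported.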

Data set [2] is described as follows: Aggregation property of the compound in NMR buffer assessed as diameter of aggregate at 500 uM by dynamic light scattering analysis. The class given is physicochemical. An outline of the steps:
as §1

Data set [3] is described as follows: Aggregation property of the compound assessed as change in peak intensity by measuring concentration at which peak intensities deviated from the linear correlation by 1H-NMR analysis. The class given is physicochemical. An outline of the steps:
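Line widths, chemical shifts and peak intensities tracked; CAC taken as the concentration where intensities deviate from linear dependence, or, for line width, the minimal concentration that increases peak width.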

A short description of data set [4]: Binding affinity to Triton-X 100 assessed as aggregate formation at 1:2 ratio of Triton-X 100 to compound by dynamic light scattering analysis. An outline of the steps: as §1
Data set [5] can be described thus: Binding affinity to Triton-X 100 assessed as intra-molecular cross relaxation at 100 uM by NOESY spectra analysis. An outline of the steps: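 2D NOESY and ROESY of 100 μM ESI with 0.025% Triton X-100 or 500 μM ESI with 0.05% Triton X-100; 2K × 512 complex points, 12 ppm spectral width centred at 4.7 ppm, intra- and intermolecular cross-peaks mapped.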
Data set [6] is described as follows: Binding affinity to Triton-X 100 assessed as intra-molecular saturation transfer at 100 uM at 6.61 ppm by STD spectra analysis. The essentials:
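STD NMR, saturation by a train of 40 Gaussian pulses of 50 ms each; selective on-resonance irradiation at the stated ppm (TX at 7.48 ppm), off-resonance at 30 ppm, interleaved and subtracted by phase cycling. 32K points, 16 ppm width centred at 4.7 ppm, 256 scans, 16 dummy scans, 0.1 s recycle delay (~15 min); 3 Hz exponential line broadening.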

In data set [7] the target is T1, Rap guanine nucleotide exchange factor 3 (Homo sapiens) (UniProt O95398).
T1 sequence (whole entry): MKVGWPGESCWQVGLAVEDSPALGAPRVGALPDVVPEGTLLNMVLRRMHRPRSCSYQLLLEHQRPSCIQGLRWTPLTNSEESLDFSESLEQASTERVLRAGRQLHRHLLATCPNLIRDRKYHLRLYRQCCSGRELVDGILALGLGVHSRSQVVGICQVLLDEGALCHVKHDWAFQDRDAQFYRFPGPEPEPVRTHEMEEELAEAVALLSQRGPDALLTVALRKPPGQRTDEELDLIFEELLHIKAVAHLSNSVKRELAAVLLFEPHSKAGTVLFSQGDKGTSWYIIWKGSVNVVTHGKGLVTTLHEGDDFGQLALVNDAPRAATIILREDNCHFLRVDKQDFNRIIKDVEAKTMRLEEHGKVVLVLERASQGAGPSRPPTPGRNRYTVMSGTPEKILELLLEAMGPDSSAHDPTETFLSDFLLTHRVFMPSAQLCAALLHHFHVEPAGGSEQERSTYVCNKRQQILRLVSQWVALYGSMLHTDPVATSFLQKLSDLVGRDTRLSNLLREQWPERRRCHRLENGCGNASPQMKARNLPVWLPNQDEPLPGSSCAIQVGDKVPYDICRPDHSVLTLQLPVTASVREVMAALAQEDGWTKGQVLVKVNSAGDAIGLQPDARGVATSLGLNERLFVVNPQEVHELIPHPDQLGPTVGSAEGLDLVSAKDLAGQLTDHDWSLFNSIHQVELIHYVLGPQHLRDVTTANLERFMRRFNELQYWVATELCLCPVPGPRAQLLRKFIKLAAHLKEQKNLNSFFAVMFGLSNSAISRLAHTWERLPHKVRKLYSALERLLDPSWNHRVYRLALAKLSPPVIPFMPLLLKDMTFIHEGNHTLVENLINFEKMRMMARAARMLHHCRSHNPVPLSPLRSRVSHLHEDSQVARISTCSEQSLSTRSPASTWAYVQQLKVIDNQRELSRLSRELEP
In words: Binding affinity to human EPAC1 cAMP binding domain (149 to 318 residues) assessed as intensity loss using aggregate form of compound by [15N-1H]HSQC spectroscopic analysis.

The nature of data set [8]: Binding affinity to Triton-X 100 assessed as line broadening at 100 uM by 1H-NMR spectra analysis.
In data set [9] the target is T1, Rap guanine nucleotide exchange factor 3 (Homo sapiens). Kind of data set: Binding affinity to human EPAC1 cAMP binding domain (149 to 318 residues) assessed as peak size at 50 to 200 uM by dynamic light scattering analysis. An outline of the steps: as §1
Data set [10] has the same target. In words: Binding affinity to human EPAC1 cAMP binding domain (149 to 318 residues) assessed as peak size at 50 to 200 uM using aggregate form of compound by dynamic light scattering analysis. The essentials: as §1
A short description of data set [11]: Binding affinity to Triton-X 100 assessed as change in chemical shift for aggregate formation at 100 to 300 uM by 1H-NMR analysis.
A short description of data set [12]: Binding affinity to Triton-X 100 assessed as line broadening at 100 to 300 uM by 1H-NMR analysis.
The target of data set [13] is T2, Albumin (Homo sapiens, UniProt P02768). In words: Displacement of [13C]oleic acid from human serum albumin by CH-HSQC spectra analysis. An outline of the steps:
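Fatty-acid-free recombinant HSA at 250 μM in sodium phosphate buffer (20 mM NaPO4, pH 7.6, 50 mM NaCl, D2O), 37 °C for 30 min. 13C-oleic acid (100 mM stock in DMSO-d6, warmed to 50 °C for 10 min) added to 1.5 mM, then 2 h at 37 °C. CH-HSQC at 298 K; loss of site-specific cross-peaks A–H scored.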

Data set [14] has as its target T2, Albumin. Kind of data set: Displacement of dansylated arginine from human serum albumin by fluorescence assay. To be noted: read-out: Kd(app). An outline of the steps:
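Competition of ligand against 100 μM dansyl-arginine (Sudlow site 1, 1:1 stoichiometry) bound to 2.5 μM HSA. Excitation 370 nm, emission 460 nm. Apparent Kd fitted by Wang's method using least squares, assuming no other ligand sites on HSA, so treated as a maximum apparent value.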

Data set [15] deals with T1, Rap guanine nucleotide exchange factor 3 (Homo sapiens). In words: Ratio of apparent Kd for binding affinity to human EPAC1 cAMP binding domain (149 to 318 residues) in presence of human serum albumin to apparent Kd for binding affinity to human EPAC1 cAMP binding domain (149 to 318 residues) in absence of human serum albumin.
Data set [16] shares this target. In words: Binding affinity to human EPAC1 cAMP binding domain (149 to 318 residues) assessed as increase in peak intensity at 100 uM in presence of human serum albumin by [15N-1H]HSQC spectroscopic analysis relative to control.
The target is the same in data set [17]. Kind of data set: Binding affinity to human EPAC1 cAMP binding domain (149 to 318 residues) assessed as change in chemical shift at 100 uM in presence of human serum albumin by [15N-1H]HSQC spectroscopic analysis relative to compound alone.

The source made the active and inactive calls. The calls are words filed in the database; no cut-off is given here.

T2 sequence (P02768 whole entry): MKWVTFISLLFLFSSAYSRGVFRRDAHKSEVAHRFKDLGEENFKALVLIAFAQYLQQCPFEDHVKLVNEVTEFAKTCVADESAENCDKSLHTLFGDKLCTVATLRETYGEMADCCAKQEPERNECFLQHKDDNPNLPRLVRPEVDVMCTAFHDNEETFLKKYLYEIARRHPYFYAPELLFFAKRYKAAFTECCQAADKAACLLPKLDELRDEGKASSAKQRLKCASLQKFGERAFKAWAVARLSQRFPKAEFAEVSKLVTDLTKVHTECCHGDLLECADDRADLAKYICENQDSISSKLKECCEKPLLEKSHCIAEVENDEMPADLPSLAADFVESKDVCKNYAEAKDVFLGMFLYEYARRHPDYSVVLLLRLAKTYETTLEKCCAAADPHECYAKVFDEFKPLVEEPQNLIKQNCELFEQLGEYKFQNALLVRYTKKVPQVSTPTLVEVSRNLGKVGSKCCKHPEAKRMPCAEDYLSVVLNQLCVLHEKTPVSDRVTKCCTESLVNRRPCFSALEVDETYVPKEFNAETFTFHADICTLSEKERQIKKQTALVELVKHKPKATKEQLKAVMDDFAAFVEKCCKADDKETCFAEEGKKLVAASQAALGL

For the molecule `CC(C)(C)c1cc(C(=O)/C(C#N)=N/Nc2cccc(Cl)c2)no1`, the Activity in data set [1] was 90 to 600 nm; in [2] it was 250 nm; in [3], 150 µM; in data set [9], below 5 nm; in data set [10], 250 nm; at Albumin [13] it was “Active”. Further, the values for the Activity in data set [16] and in [17] were 44% and below 30%, respectively. Besides, the result in data set [4], in data set [5], in data set [6], in data set [7], in data set [8] and in data set [11] was Active. Besides, the outcome in [12] was Active. Moreover, at Albumin [14], the Kd was determined as 230 nM. Besides, the result in data set [15] was inactive.

For the origin of these results see ChEMBL document CHEMBL4396878, “Mechanisms of Specific versus Nonspecific Interactions of Aggregation-Prone Inhibitors and Attenuators” (J Med Chem, 2019).
